Screens as filed in PubChem BioAssay.
Only some compounds are listed: those with a hit (about 3.8% of all), similar ones and a draw of the others.
rCAG RNA binder: binds r(CAG) RNA repeats; r(CAG) RNA repeat, TO-PRO-1 dye displacement fluorescence; inhibition, % at 3 µM; actives 1.3% (n = 370,000);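 active = inhibition above the plate cutoff, the mean of all test compounds on that plate plus 3 SD, cut at about 35% in these data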;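 also: 0% = DMSO alone and 100% = 100 µM mitoxantrone as full dye displacement; higher means more dye released from RNA so lower well fluorescence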
MPTP inh: blocks calcium-induced mitochondrial swelling. isolated mouse mitochondria, Ca2+ swelling absorbance, 30 min. inhibition, % at 10 µM. actives 1.4% (n = 360,000). AID 602449;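 active = inhibition of 50% or more, scaled per plate between neutral and stimulator controls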;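 also: 0% = DMSO wells given calcium and 100% = 1 mM EGTA wells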
B2AR ag: human beta-2 adrenergic receptor agonism by FAP; P07550; Am2.2-beta2AR cells, FAP receptor internalization, flow cytometry; response, % (concentration not given with the values); actives 0.43% (n = 340,000); AID 504454;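 active = response above a set limit, near 3 SD of response in nonfluorescent compounds, cut at about 42% in these data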
Target sequence (P07550 whole entry, looked up): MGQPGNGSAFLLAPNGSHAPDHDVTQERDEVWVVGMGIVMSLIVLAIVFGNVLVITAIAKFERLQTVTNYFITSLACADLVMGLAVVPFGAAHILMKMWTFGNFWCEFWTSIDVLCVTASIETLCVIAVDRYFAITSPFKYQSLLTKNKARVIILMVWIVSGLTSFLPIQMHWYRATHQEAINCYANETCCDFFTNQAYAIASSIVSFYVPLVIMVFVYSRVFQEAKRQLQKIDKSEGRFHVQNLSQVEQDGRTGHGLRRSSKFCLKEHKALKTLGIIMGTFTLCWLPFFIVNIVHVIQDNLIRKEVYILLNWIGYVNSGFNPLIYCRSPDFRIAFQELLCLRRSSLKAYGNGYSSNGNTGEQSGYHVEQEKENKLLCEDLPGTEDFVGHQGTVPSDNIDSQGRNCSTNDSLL
V-ATPase pHluor: regulators of yeast V-ATPase proton transport | actives 0.37% (n = 350,000) | S. cerevisiae, pHLuorin cytosolic pH fluorescence | AID 504577 | response, % at 10 µM; in the data active = response mostly above about 7.3%, no sharp cut-off; inactive = mostly below about 5.4%; also: actives read high
Granule exo inh: lytic granule exocytosis inhibition; TALL-104 LAMP-1 surface exposure, flow cytometry; cells stimulated with thapsigargin and PMA; inhibition, % at 10 µM; actives 0.66% (n = 360,000); AID 651702;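 active = inhibition above about 55%, limit read from the data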
T cell modulator: T cell immune modulators affecting CD8 T cell-vesicle binding; 2C CD8+ T cell-vesicle binding, flow cytometry; hits give low values; response (vesicle binding), % at 7 µM; actives 0.068% (n = 330,000); AID 2052;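 active = response, share of CD8 T cells binding vesicles, and their 90th percentile fluorescence all below set limits, cut at about 80% in these data, passing the limit was not always enough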;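 also: values below 100% mean blocked vesicle binding to the CD8+ T cells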
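System: murine 2C transgenic CD8+ T lymphocytes; also added: QL9-loaded Drosophila micro-vesicles; times: binding 1.5 h at 37 °C; measured by: flow cytometry, PE anti-B7-1 (FL2) versus Alexa647 anti-CD8 (FL8), PFA-fixed; control set: Peptide-free naked vesicles (low) and QL9 vesicles with 0.7% DMSO vehicle (high)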
Active calls of the source: *; i = inactive; nt = no result given.

SMILES	rCAG RNA binder	MPTP inh	B2AR ag	V-ATPase pHluor	Granule exo inh	T cell modulator
CCOC(=O)[C@@]12CCCC=C1N(CCc1ccc(Cl)cc1)C(=O)[C@H]2CC(=O)NCc1cccs1	3	nt	nt	nt	nt	nt
O=C(CSc1ccccn1)Nc1nonc1[N+](=O)[O-]	1	1	6	-8	59*	323
Oc1ccc(Nc2nc(-c3ccccc3O)nc3ccccc23)cc1	43*	2	12	3	23	217
COc1cccc2cc(C(=O)CS(=O)(=O)c3ccc(C(C)(C)C)cc3)c(=O)oc12	38*	-1	0	-1	6	i
COCCCNC(=O)CSc1nnc(-c2ccncc2)n1-c1ccc(OC)cc1	0	nt	nt	nt	nt	nt
COc1ccc2c(c1)CNC2CS(=O)(=O)NCc1ccc(F)cc1 (stereo not drawn)	11	nt	nt	nt	nt	nt
NNC(=O)Nc1cccc(C(F)(F)F)c1	0	1	0	-5	-9	252
COc1ccccc1C(=O)Nc1nc(-c2ccc(S(=O)(=O)N3CCOCC3)cc2)cs1	9	5	18	3	65*	198
COC(=O)[C@]12C[C@H](CC(=O)N3CCSCC3)C(=O)N(Cc3ccccc3)C1=C[C@H](C(C)C)O[C@@H]2C1CC1	1	nt	nt	nt	nt	nt
Cc1ccc(C)n1-c1sc2c(c1C(=O)O)CCCC2	35*	4	-3	1	2	229
O=C1C=CC(=O)c2c(O)c(N3CCN(CCO)CC3)c(Cl)c(O)c21	26	9	100*	-2	10	nt
Cc1csc(NC(=O)CSc2nc3[nH]c(=O)cc(O)c3s2)n1	4	0	93*	1	-8	nt
O=C(CN1C(=O)C2CCCCN2C(=O)c2ccccc21)N1CCCC1 (stereo not drawn)	0	nt	nt	nt	nt	nt
CC(=O)c1ccc2c(c1)C1C=CCC1C(C(=O)O)N2 (stereo not drawn)	96*	1	6	1	-2	nt
CC(NC(=O)c1ccncc1)c1ccc(Cl)cc1Cl (stereo not drawn)	-1	0	0	-2	-8	929
CNC(=O)c1nnsc1S(=O)(=O)c1ccc(Cl)cc1	-1	-1	49*	-1	24	nt
CCOC(=O)c1c(-c2ccc(C)o2)csc1NC(=O)CSc1nnnn1-c1ccccc1	5	-1	-1	1	95*	545
COC(=O)C1CCC(CNC(=O)C(Cc2ccc3c(c2)OCO3)NC(C)=O)CC1 (stereo not drawn)	3	nt	nt	nt	nt	nt
CC(CNC(=O)[C@@H](Cc1ccccc1)NC(=O)[C@H]1O[C@@H](n2cnc3c(=O)[nH]c(N)nc32)[C@H](O)[C@@H]1O)c1ccccc1 (stereo partly drawn)	8	nt	nt	nt	nt	nt
CCn1cc(CN2CCC(C(=O)Nc3ccc(Oc4ccccc4F)cc3)CC2)c(C)n1	-9	1	0	0	4	347
CCc1nnc(NS(=O)(=O)c2ccc(NC(=O)CCC(=O)OC)cc2)s1	0	1	7	-1	-5	554
O=C(COc1ccc2ccc(=O)oc2c1)Nc1cc([N+](=O)[O-])ccc1F	3	0	60*	0	4	685
N#Cc1ccc(Cn2nnc(-c3ccc(N4CCOCC4)cc3)n2)cc1	1	nt	nt	nt	nt	nt
CN(C(=O)COC(=O)c1cc(-c2ccc(Cl)s2)nc2ccccc12)C1CCS(=O)(=O)C1 (stereo not drawn)	4	0	5	12*	-4	794
Cc1cc(-c2nc3ncccc3o2)ccc1NC(=S)NC(=O)C(C)C	-5	2	62*	-2	-2	407
SMILES	rCAG RNA binder	MPTP inh	B2AR ag	V-ATPase pHluor	Granule exo inh	T cell modulator
O=C(Cn1nnc(-c2ccncc2)n1)Nc1ccc(Cl)cc1	2	nt	nt	nt	nt	nt
COC(=O)C1CN(Cc2cn(CCC3OCCO3)nn2)CCS(=O)(=O)N1Cc1ccc(Cl)cc1 (stereo not drawn)	3	nt	nt	nt	nt	nt
O=c1c(N=Nc2ccc(O)cc2)c(-c2ccccc2)[nH]n1-c1ccc([N+](=O)[O-])cc1	5	29	7	0	-2	276
N#CC(C#N)=C1C=CC=CN1/C(=C\c1ccco1)C(=O)c1ccc(Br)cc1	7	0	75*	-5	86*	263
N#CC(C#N)=C1C=CC=CN1/C(=C\c1ccco1)C(=O)c1ccccc1	2	0	60*	2	45	172
O=c1oc2ccccc2c(O)c1/C=C1\C=Nc2ccccc21	22	2	48*	9	-3	278
CCOC(=O)N1CCN(C(=O)c2cc(COc3ccc4ncccc4c3)on2)CC1	-7	37	7	6	2	173
Cc1cc(C)nc(NC(=NCCc2c[nH]c3ccccc23)NC(=O)c2ccco2)n1	3	0	8	-1	95*	330
Cc1ccc(S(=O)(=O)Nc2ccc3cn[nH]c3c2)cc1C	6	1	nt	nt	-2	337
CC1(C)CC[C@]2(C(=O)O[C@@H]3O[C@H](CO)[C@@H](O)[C@H](O)[C@H]3O)CC[C@]3(C)C(=CCC4[C@@]5(C)CC[C@H](O[C@@H]6O[C@H](C(=O)O)[C@@H](O[C@H]7OC[C@@H](O)[C@@H](O)[C@@H]7O)[C@H](O)[C@H]6O)C(C)(C)C5CC[C@]43C)[C@@H]2C1 (stereo partly drawn)	26	-2	5	1	56*	353
O=C(COC(=O)c1ccc2c(c1)C(=O)N(c1cccc3ncccc13)C2=O)c1ccc(Cl)cc1	3	0	63*	7	-3	207
CCCCN(C)CC(O)Cn1cc(/C=C/C(=O)c2ccc(C)cc2)c2ccccc21 (stereo not drawn)	-1	1	20	-6	70*	280
COc1ccc(-n2nc3c(N4CCC(C(=O)NCc5ccccc5C)CC4)nnc(C)c3c2C)cc1	nt	-2	82*	1	34	636
O=C1/C(=C\c2ccc(Br)cc2)SC(=S)N1NS(=O)(=O)c1ccccc1	6	4	8	-3	57*	219
Cc1ccc(CN2CCCCC(NC(=O)c3ccc(COc4ccccc4)cc3)C2=O)cc1 (stereo not drawn)	4	nt	nt	nt	nt	nt
CCCC(=O)Nc1sc(C)c(-c2ccc(C(C)CC)cc2)c1C#N (stereo not drawn)	nt	4	3	16*	12	236
CCc1cc2c(nc1CC)CCCN2S(=O)(=O)c1ccc(C)cc1	-1	nt	nt	nt	nt	nt
Cc1cccc(N(C)S(=O)(=O)c2c[nH]c3ccc([N+](=O)[O-])cc23)c1	24	24	0	3	84*	366
CCOC(=O)/C=C(\C)Sc1cc(O)c2ccccc2c1O	25	1	46*	5	-1	nt
CCOC(=O)c1c(NC(=O)C2C3CCC(O3)C2C(=O)O)sc2c1CCC(CC)C2 (stereo not drawn)	25	-1	-6	4	4	264
Cc1cc(C)c(C#N)c(SCc2ccccc2F)n1	-1	-1	-9	14*	-2	382
CCOC(=O)c1sc(NNC(=O)c2ccc(C)cc2)nc1C	1	4	-13	0	-8	543
